The values below come from PubChem BioAssay AID463201 (Sanford-Burnham Center for Chemical Genomics, 2010).

The target of this assay is Vasopressin V2 receptor (Homo sapiens) (UniProt P30518). Put plainly: agonism at AVPR2 via arrestin translocation – imaging, beta-arrestin-GFP, U2OS, agonist mode, selectivity assay for GPR35 antagonist project, SAR follow-up (AID 463201). As to conditions: U2OS V2R beta-arrestin-GFP translocation imaging, 40 min; at 10 µM; hits give high values. An outline of the steps: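 System: U2OS cells stably expressing human vasopressin receptor and beta-arrestin2-GFP; Medium: serum-free medium; Schedule: compound exposure 40 min at 37 °C, then fixation; Signal: fluorescence imaging at 40x of arrestin-GFP spots after 1% PFA fixation; Measure: percent activity from arrestin-GFP spot counts, scaled to vasopressin control wells.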
Vasopressin V2 receptor (Homo sapiens), sequence (P30518 whole entry, looked up): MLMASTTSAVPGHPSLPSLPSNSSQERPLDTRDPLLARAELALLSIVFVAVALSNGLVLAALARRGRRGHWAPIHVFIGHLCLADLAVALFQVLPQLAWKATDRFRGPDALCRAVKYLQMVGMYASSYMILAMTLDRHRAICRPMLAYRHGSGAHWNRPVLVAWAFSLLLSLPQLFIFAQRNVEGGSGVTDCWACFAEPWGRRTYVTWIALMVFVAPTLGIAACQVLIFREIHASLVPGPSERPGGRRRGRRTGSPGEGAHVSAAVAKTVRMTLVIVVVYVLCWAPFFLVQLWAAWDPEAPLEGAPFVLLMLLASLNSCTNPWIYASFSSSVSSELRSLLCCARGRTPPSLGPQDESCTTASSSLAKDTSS

Activity calls are given as the source filed them.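 How the source made its calls: active means activation above 50% at 10 µM in both replicate datasets; inactive means the rest.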

Regarding `CC(C)c1ccc(NC(=O)CSc2nc3ccsc3c(=O)n2Cc2ccc(C(=O)O)cc2)cc1`, the activation is 0.05% (inactive).
For the molecule `Cc1nc(N2CCC(C)CC2)c2c(C)c(C(=O)Nc3ccc4c(c3)OCCO4)sc2n1`, the activation is -0.13% (inactive).
On to `Cc1ccc(/C=C2\SC(=S)N(CCCC(=O)Nc3ccc(O)cc3)C2=O)cc1`, for which the activation was -0.18% (inactive).
With `Cc1c(C(=O)Nc2ccc3c(c2)OCCO3)sc2ncnc(N3CCC(C)CC3)c12`, the activation was -0.03% (inactive).
For `COc1ccc(/C=C2/SC(=S)N(CCCC(=O)Nc3ccc(O)cc3)C2=O)cc1`, the activation is -0.32% (inactive).
Turning to `O=C(Nc1ccc2nc(SCc3ccccc3)sc2c1)c1ccccc1C(=O)N1CCOCC1`, the activation was -0.18% (inactive).
As for `O=C(CCCN1C(=O)S/C(=C\C=C\c2ccccc2)C1=O)Nc1ccc(C(=O)O)cc1`, the activation is 0.11% (inactive).
`O=C(CCCN1C(=O)S/C(=C/C=C/c2ccccc2)C1=O)Nc1ccc(C(=O)O)cc1`: the activation was -0.18% (inactive).
Turning to `O=C(CCCN1C(=O)/C(=C/c2ccc3c(c2)OCO3)SC1=S)Nc1ccc(C(=O)O)cc1`, the activation was -0.34% (inactive).
Turning to `O=C(CCCN1C(=O)/C(=C/c2ccc3c(c2)OCO3)SC1=S)Nc1ccc(C(=O)O)c(O)c1`, the activation was 0.21% (inactive).
Turning to `O=C(Nc1ccc2nc(SCc3ccc(Cl)cc3)sc2c1)c1ccccc1C(=O)N1CCOCC1`, the activation is 0.71% (inactive).
For the molecule `COc1ccc(/C=C2\SC(=S)N(CCCC(=O)Nc3cccc(C(=O)O)c3)C2=O)cc1OC`, the activation is -0.11% (inactive).
`COc1ccc(/C=C2\SC(=S)N(CCCC(=O)Nc3ccc(O)cc3)C2=O)cc1`: the activation was -0.03% (inactive).
On to `CC(/C=C1\SC(=S)N(CCCC(=O)Nc2ccc(C(=O)O)cc2)C1=O)=C\c1ccccc1`, for which the activation is -0.11% (inactive).
Take `COc1cccc(/C=C2\SC(=S)N(CCCC(=O)Nc3ccc(C(=O)O)cc3)C2=O)c1`: the activation is -0.18% (inactive).
As to `Cc1ccc(Cn2ncc3c(N4CCN(c5ccccc5C)CC4)ncnc32)cc1`, the activation is -0.08% (inactive).
For the molecule `CC(C)(C)c1ccc(OCCC(=O)NCCc2ccc(S(N)(=O)=O)cc2)cc1`, the activation is -0.05% (inactive).
In the case of `O=C(CCCN1C(=O)/C(=C\c2ccccc2)SC1=S)Nc1cccc(C(=O)O)c1` it was 0.66% (inactive); in that of `CCOC(=O)c1ccc(NC(=O)CCCN2C(=O)/C(=C/c3ccc(C)cc3)SC2=S)cc1`, 0.05% (inactive).
As for `CC(/C=C1\SC(=S)N(CCCC(=O)Nc2ccc(C(=O)O)c(O)c2)C1=O)=C\c1ccccc1`, the activation is 0.21% (inactive).
With `CCOc1ccc(NC(=O)CSc2nc3ccsc3c(=O)n2Cc2ccc(C(=O)O)cc2)cc1` the figure was 0.24% (inactive); with `CCc1ccc(/C=C2\SC(=S)N(CCCC(=O)Nc3ccc(C(=O)O)cc3)C2=O)cc1`, -0.5% (inactive).
`O=C(CCCN1C(=O)/C(=C/c2ccccc2)SC1=S)Nc1ccc(C(=O)O)c(O)c1`: the activation was 1.45% (inactive).
As to `O=C(CCCN1C(=O)/C(=C/c2ccc3c(c2)OCO3)SC1=S)Nc1cccc(C(=O)O)c1`, the activation is -0.29% (inactive).
With `COc1ccc(/C=C2\SC(=S)N(CCCC(=O)Nc3ccc(C(=O)O)c(O)c3)C2=O)cc1OC`, the activation was -0.24% (inactive).
In the case of `Cc1ccc(/C=C2\SC(=S)N(CCCC(=O)Nc3cccc(C(=O)O)c3)C2=O)cc1`, the activation is -0.08% (inactive).
For `O=C(CCCN1C(=O)/C(=C\c2ccccc2)SC1=S)Nc1ccc(C(=O)O)cc1`, the activation is 0.29% (inactive).
Consider `Cc1ccccc1N1CCN(c2ncnc3c2cnn3Cc2ccc(Cl)cc2)CC1`, for which the activation is -0.16% (inactive).
With `O=C(CCCN1C(=O)S/C(=C/c2ccccc2)C1=S)Nc1ccc(C(=O)O)cc1`, the activation is -0.21% (inactive).
As for `Clc1ccc(Cn2ncc3c(N4CCN(c5ccccc5)CC4)ncnc32)cc1`, the activation is -0.08% (inactive).
